According to ChEMBL document CHEMBL4052637, “Discovery and Characterization of R/S-N-3-Cyanophenyl-N'-(6-tert-butoxycarbonylamino-3,4-dihydro-2,2-dimethyl-2H-1-benzopyran-4-yl)urea, a New Histone Deacetylase Class III Inhibitor Exerting Antiproliferative Activity against Cancer Cell Lines” (J Med Chem, 2017):
Active and inactive are the calls of the source. The rule behind the calls is not given here.

Legend:
[1] = target: T1, NAD-dependent protein deacetylase sirtuin-2 (Homo sapiens) (UniProt Q8IXJ6); assay: Inhibition of SIRT2 in human U373 cells assessed as increase of alpha-tubulin acetylation after 8 hrs by Western blotting method; type: cell-based
T1 sequence (whole entry): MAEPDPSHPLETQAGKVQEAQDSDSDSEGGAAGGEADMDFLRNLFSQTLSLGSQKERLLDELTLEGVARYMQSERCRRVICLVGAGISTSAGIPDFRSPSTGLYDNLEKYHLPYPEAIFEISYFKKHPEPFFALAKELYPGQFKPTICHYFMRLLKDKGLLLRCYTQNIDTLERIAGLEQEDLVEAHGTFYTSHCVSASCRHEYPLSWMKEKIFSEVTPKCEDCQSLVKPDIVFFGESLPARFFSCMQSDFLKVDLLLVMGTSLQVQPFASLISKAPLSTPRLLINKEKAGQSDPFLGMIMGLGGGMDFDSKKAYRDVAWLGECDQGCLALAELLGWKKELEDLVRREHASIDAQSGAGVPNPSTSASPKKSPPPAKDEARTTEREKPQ

[2] = Induction of senescence in human U373 cells at 5 uM after 6 days by beta-galactosidase assay relative to control; type: functional, U-373MG ATCC
Method in brief: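 Cells were kept 6 days in medium containing 5 μM compound or DMSO vehicle, then stained for senescence-associated β-galactosidase activity. Blue-stained cells were counted and expressed as a percentage of total cells counted. Two independent experiments.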

HCT-116 [3] = assay: Antiproliferative activity against human HCT116 cells expressing wild type p53 after 72 hrs by MTT assay; type: functional, cell-based
Method in brief: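 MTT assay: cells in RPMI 1640 with 10% heat-inactivated FCS at 37 °C and 5% CO2 were seeded 24 h before treatment. They were exposed 72 h to compound at 0.01–100 μM, with DMSO as solvent.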

[4] = target: T2, NAD-dependent protein deacetylase sirtuin-1 (Homo sapiens) (UniProt Q96EB6); assay: Inhibition of SIRT1 in human U373 cells assessed as increase of histone H4 acetylation at 10 uM after 8 hrs by Western blotting method relative to control; type: cell-based
T2 sequence (whole entry): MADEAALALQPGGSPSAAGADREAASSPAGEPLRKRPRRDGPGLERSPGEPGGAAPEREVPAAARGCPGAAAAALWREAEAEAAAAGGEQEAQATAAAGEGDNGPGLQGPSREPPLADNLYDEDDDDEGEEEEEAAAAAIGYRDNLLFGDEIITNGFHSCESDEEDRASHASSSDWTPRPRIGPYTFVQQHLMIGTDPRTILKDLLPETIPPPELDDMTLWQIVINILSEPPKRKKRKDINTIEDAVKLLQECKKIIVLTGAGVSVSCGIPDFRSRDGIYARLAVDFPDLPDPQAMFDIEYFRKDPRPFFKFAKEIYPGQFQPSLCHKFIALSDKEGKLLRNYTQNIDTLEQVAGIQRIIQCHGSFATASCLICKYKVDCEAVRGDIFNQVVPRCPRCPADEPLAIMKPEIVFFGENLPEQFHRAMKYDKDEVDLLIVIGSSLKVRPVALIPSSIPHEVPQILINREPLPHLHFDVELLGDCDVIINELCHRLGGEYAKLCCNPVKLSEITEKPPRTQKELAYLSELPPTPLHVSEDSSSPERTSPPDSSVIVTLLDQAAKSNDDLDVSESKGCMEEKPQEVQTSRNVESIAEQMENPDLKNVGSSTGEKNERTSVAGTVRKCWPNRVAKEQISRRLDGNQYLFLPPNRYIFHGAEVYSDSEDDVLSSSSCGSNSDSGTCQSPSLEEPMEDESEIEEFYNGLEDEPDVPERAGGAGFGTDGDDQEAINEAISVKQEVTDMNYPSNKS

[5] = target: T1, NAD-dependent protein deacetylase sirtuin-2 (Homo sapiens); assay: Inhibition of SIRT2 in human U373 cells assessed as increase of alpha-tubulin acetylation at 10 uM after 8 hrs by Western blotting method relative to control; type: cell-based
[6] = target: T1, NAD-dependent protein deacetylase sirtuin-2 (Homo sapiens); assay: Inhibition of SIRT2 in human Hs683 cells assessed as increase of alpha-tubulin acetylation at 1 uM after 8 hrs by Western blotting method relative to control; type: cell-based
[7] = target: T1, NAD-dependent protein deacetylase sirtuin-2 (Homo sapiens); assay: Inhibition of SIRT2 in human Hs683 cells assessed as increase of alpha-tubulin acetylation at 2.5 uM after 8 hrs by Western blotting method relative to control; type: cell-based
[8] = Potency index, ratio of sirtinol IC50 to test compound IC50 for human U373 cells; type: functional, U-373MG ATCC
[9] = Potency index, ratio of AGK2 IC50 to test compound IC50 for human U373 cells; type: functional, U-373MG ATCC
Hs 683 [10] = assay: Potency index, ratio of AGK2 IC50 to test compound IC50 for human Hs683 cells; type: functional
Hs 683 [11] = assay: Cell cycle arrest in human Hs683 cells assessed as accumulation at G2/M phase at 2 uM after 24 to 48 hrs by propidium iodide staining-based flow cytometry; type: functional; details: 5.8 uM, in the assay text read “at 5.8 uM” for “at 2 uM”
Method in brief: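 Cells were exposed to compound at the IC50 for each line from the 72 h MTT assay, or to a reference HDAC inhibitor at 2 μM. Cell cycle distribution was analyzed after 24 and 48 h. Results are mean ± SD of three independent experiments, with p values against control cells.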

Hs 683 [12] = assay: Antitumor activity against CM-Dil fluorescent dye labeled human Hs683 cells xenografted in zebrafish embryo at 10 uM preincubated with tumor for 36 hrs followed by tumor implantation in zebra fish yolk sac measured after 72 hrs by fluorescence microscopy; type: functional, cell-based
Method in brief: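 Cells were pretreated in vitro at 5 or 10 μM for 30 or 36 h and labeled with CM-DiI 2 h before injection. Then 100–200 cells were injected into the yolk sac of wild-type zebrafish 48 h post-fertilization, anesthetized in 0.02% tricaine. Embryos were kept 72 h at 28.5 °C in Danieau solution with 0.003% phenylthiourea, and fluorescence was quantified in eight fish per condition.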

EKVX = assay: Growth inhibition of human EKVX cells after 48 hrs by SRB assay; type: functional
NCI-H226 = assay: Growth inhibition of human NCI-H226 cells after 48 hrs by SRB assay; type: functional; details: NCI-H226, 48 h
HCT-116 [13] = assay: Growth inhibition of human HCT116 cells after 48 hrs by SRB assay; type: functional; details: HCT-116, 48 h
SF-268 = assay: Growth inhibition of human SF268 cells after 48 hrs by SRB assay; type: functional; details: SF-268, 48 h
Malme-3M = assay: Growth inhibition of human MALME-3M cells after 48 hrs by SRB assay; type: functional
UACC-62 = assay: Growth inhibition of human UACC62 cells after 48 hrs by SRB assay; type: functional; details: UACC-62, 48 h
OVCAR-5 = assay: Growth inhibition of human OVCAR5 cells after 48 hrs by SRB assay; type: functional; details: OVCAR-5, 48 h
SK-OV-3 = assay: Growth inhibition of human SKOV3 cells after 48 hrs by SRB assay; type: functional; details: SK-OV-3, 48 h
ACHN = assay: Growth inhibition of human ACHN cells after 48 hrs by SRB assay; type: functional
CAKI-1 = assay: Growth inhibition of human Caki1 cells after 48 hrs by SRB assay; type: functional; details: CAKI-1, 48 h
TK-10 = assay: Growth inhibition of human TK10 cells after 48 hrs by SRB assay; type: functional; details: TK-10, 48 h

CC(C)(C)OC(=O)Nc1ccc2c(c1)C(NC(=O)Nc1cccc(C#N)c1)CC(C)(C)O2 (stereo not drawn)
inhibition [1]: Dose-dependent effect
Activity [2]: 18.2%
Activity (HCT-116 [3]): Active
fold change (FC) [4]: 4.1
fold change (FC) [5]: 8.6
fold change (FC) [6]: 1.3
fold change (FC) [7]: 1.2
Ratio IC50 [8]: 6
Ratio IC50 [9]: 6 - 14
Ratio IC50 (Hs 683 [10]): 6 - 14
Activity (Hs 683 [11]): Active
Activity (Hs 683 [12]): Active
GI50 (EKVX): 0.562 µM
GI50 (NCI-H226): 2 µM
GI50 (HCT-116 [13]): 1.74 µM
GI50 (SF-268): 5.01 µM
GI50 (Malme-3M): 4.07 µM
GI50 (UACC-62): 1 µM
GI50 (OVCAR-5): 33.9 µM
GI50 (SK-OV-3): 9.12 µM
GI50 (ACHN): 3.8 µM
GI50 (CAKI-1): 2.45 µM
GI50 (TK-10): 5.5 µM
